Assay results published in ChEMBL document CHEMBL3865827, “A novel class of ethacrynic acid derivatives as promising drug-like potent generation of anticancer agents with established mechanism of action” (Eur J Med Chem, 2016).
Calls of active or inactive are those of the source. No cut-off for these calls is given here.

How the values were obtained:
HL60 (Homo sapiens) = experiment: Effect on 24 hrs pretreated human HL60 cells assessed as reduction in endogenous GSH content at 7 uM measured for 60 mins by fluorescence assay; conditions: HL-60
KB [1] = experiment: Selectivity index, ratio of IC50 for Cyprinus carpio EPC to IC50 for human KB cells
[2] = Antiproliferative activity against human HL60 cells after 24 to 72 hrs by MTS assay; type: functional, cell-based; conditions: HL-60
Outline: (§1)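 Cells plated, then dosed 24 h later with compounds in DMSO (1% final; controls DMSO alone), exposed 24 or 72 h. Proliferation inhibition measured as previously reported (MTS/NADH reagent). IC50 from duplicate experiments over 0.5 nM–100 µM. KB grown in D-MEM with 10% fetal calf serum, penicillin, streptomycin, fungizone, 5% CO2; other lines in complete RPMI. EPC are quiescent Cyprinus carpio endothelial progenitor cells.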

HCT-116 = experiment: Induction of necrosis in human HCT116 cells assessed as increase in LDH release at 7 uM after 24 to 48 hrs by fluorescence assay; type: functional, cell-based
KB [3] = experiment: Induction of necrosis in human KB cells assessed as increase in LDH release at 7 uM after 24 to 48 hrs by fluorescence assay; type: functional, cell-based
MRC5 = experiment: Induction of necrosis in human MRC5 SV2 cells assessed as increase in LDH release at 7 uM after 24 to 48 hrs by fluorescence assay; type: functional, cell-based
HL-60 [4] = experiment: Induction of necrosis in human HL60 cells assessed as increase in LDH release at 7 uM after 48 hrs by fluorescence assay; type: functional, cell-based
HL-60 [5] = experiment: Selectivity index, ratio of IC50 for Cyprinus carpio EPC to IC50 for human HL60 cells
[6] = Antiproliferative activity against human KB cells after 24 to 72 hrs by MTS assay; type: functional, cell-based
Outline: as §1

[7] = Antiproliferative activity against Cyprinus carpio EPC after 24 to 72 hrs by MTS assay
[8] = Cytotoxicity against human HL60 cells assessed as reduction in cell viability after 24 hrs by MTS assay; type: functional, cell-based; conditions: HL-60, 24 h
HL-60 [9] = experiment: Antiproliferative activity against human HL60 cells at 7 uM after 24 hrs by viacount-reagent based FACS analysis
[10] = Cell cycle arrest in human HL60 cells assessed as accumulation at sub G1 phase at 2.5 uM after 48 hrs by propidium iodide-staining based FACS analysis (reference value: 1.4 %); type: functional; conditions: HL-60
Outline: (§2)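 HL60 cells, 25,000 per well, exposed 24 and 48 h to 2.5 µM compounds; controls DMSO (1% final). Propidium iodide staining, flow cytometry; fractions in sub-G1, G0/G1, S and G2/M quantified.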

[11] = Cell cycle arrest in human HL60 cells assessed as accumulation at G0/G1 phase at 2.5 uM after 24 hrs by propidium iodide-staining based FACS analysis (reference value: 43.5 %); type: functional; conditions: HL-60
Outline: as §2

[12] = Cell cycle arrest in human HL60 cells assessed as accumulation at G0/G1 phase at 2.5 uM after 48 hrs by propidium iodide-staining based FACS analysis (reference value: 43.8 %); type: functional; conditions: HL-60
Outline: as §2

[13] = Cell cycle arrest in human HL60 cells assessed as accumulation at sub G1 phase at 2.5 uM after 24 hrs by propidium iodide-staining based FACS analysis (reference value: 2.6 %); type: functional; conditions: HL-60
Outline: as §2

[14] = Cell cycle arrest in human HL60 cells assessed as accumulation at G2/M phase at 2.5 uM after 24 hrs by propidium iodide-staining based FACS analysis (reference value: 5.1 %); type: functional; conditions: HL-60
Outline: as §2

[15] = Cell cycle arrest in human HL60 cells assessed as accumulation at G2/M phase at 2.5 uM after 48 hrs by propidium iodide-staining based FACS analysis (reference value: 2.2 %); type: functional; conditions: HL-60
Outline: as §2

[16] = Cell cycle arrest in human HL60 cells assessed as accumulation at S phase at 2.5 uM after 48 hrs by propidium iodide-staining based FACS analysis (reference value: 52.6 %); type: functional; conditions: HL-60
Outline: as §2

[17] = Cell cycle arrest in human HL60 cells assessed as accumulation at S phase at 2.5 uM after 24 hrs by propidium iodide-staining based FACS analysis (reference value: 48.9 %); type: functional; conditions: HL-60
Outline: as §2

[18] = Antiproliferative activity against human OVCAR8 cells after 24 to 72 hrs by MTS assay; type: functional, cell-based; conditions: OVCAR-8
[19] = Antiproliferative activity against human MCF7 cells after 24 to 72 hrs by MTS assay; type: functional, cell-based
[20] = Antiproliferative activity against human PC3 cells after 24 to 72 hrs by MTS assay; type: functional, cell-based; conditions: PC-3
[21] = Antiproliferative activity against human SKOV3 cells after 24 to 72 hrs by MTS assay; type: functional, cell-based; conditions: SK-OV-3
[22] = Antiproliferative activity against human HCT116 cells after 24 to 72 hrs by MTS assay; type: functional, cell-based; conditions: HCT-116

SMILES	Ratio IC50 (KB [1])	IC50 [2] [nM]	Activity (HCT-116)	Activity (MRC5)	Ratio IC50 (HL-60 [5])	IC50 [6] [nM]	IC50 [7] [µM]	also measured
C=C(CC)C(=O)c1ccc(OCC(=O)NCCc2ccc(OC)c(OC)c2)c(Cl)c1Cl	6.8	800	Active	Active	4.2	500	3.4	GSH reduction activity (HL60 (Homo sapiens)): Active; Activity (KB [3]): Active; Activity (HL-60 [4]): Active; IC50 [8]: 1400 nM; Activity (HL-60 [9]): Active
C=C(CC)C(=O)c1ccc(OCC(=O)NCCc2ccc(OP3(=O)OCCCO3)cc2)c(Cl)c1Cl	6.8	1200			2.8	500	3.4	
C=C(CC)C(=O)c1ccc(OCC(=O)NCCc2ccc(OP(=O)(OCC)OCC)c(OC)c2)c(Cl)c1Cl	3.2	800			2.8	700	2.3	
C=C(CC)C(=O)c1ccc(OCC(=O)NCCc2ccc(OP3(=O)OCCC(c4cccc(Cl)c4)O3)cc2)c(Cl)c1Cl (configuration not stated)	3.1	900			2.4	700	2.2	
C=C(CC)C(=O)c1ccc(OCC(=O)N2CCN(c3ccc(OP(=O)(OCC)OCC)cc3)CC2)c(Cl)c1Cl	9.3	500			5.6	300	2.8	
C=C(CC)C(O)c1ccc(OCC(=O)NCCc2ccc(O)cc2)c(Cl)c1Cl (configuration not stated)			Active	Active				Activity [10]: 6.1%; Activity [11]: 42.3%; Activity [12]: 51.9%; Activity [13]: 2%; Activity [14]: 5.2%; Activity [15]: 0.6%; Activity [16]: 41.5%; Activity [17]: 50.5%
C=C(CC)C(=O)c1ccc(OCC(=O)NCCc2ccc(OP(=O)(OCC)OCC)cc2)c(Cl)c1Cl	4	1100			2.9	800	3.2	
C=C(CC)C(=O)c1ccc(OCC(=O)N2CCN(c3ccc(OP4(=O)OCCC(c5cccc(Cl)c5)O4)cc3)CC2)c(Cl)c1Cl (configuration not stated)	21	900			8.7	400	7.8	
C=C(CC)C(=O)c1ccc(OCC(=O)N2CCN(c3ccc(OP(=O)(OC)OC)cc3)CC2)c(Cl)c1Cl	17	800			3.6	170	2.9	IC50 [18]: 1400 nM; IC50 [19]: 500 nM; IC50 [20]: 1100 nM; IC50 [21]: 2200 nM; IC50 [22]: 800 nM
CCC(C)C(=O)c1ccc(OCC(=O)N2CCN(c3ccc(OC)cc3)CC2)c(Cl)c1Cl (configuration not stated)			Active	Active				
C=C(CC)C(=O)c1ccc(OCC(=O)NCCc2ccc(O)c(OC)c2)c(Cl)c1Cl	5.6	1600	Active	Active	2.8	800	4.5	GSH reduction activity (HL60 (Homo sapiens)): Active; Activity (KB [3]): Active; IC50 [8]: 2600 nM; Activity (HL-60 [9]): Active
C=C(CC)C(=O)c1ccc(OCC(=O)N2CCN(c3ccc(OP4(=O)OCCCO4)cc3)CC2)c(Cl)c1Cl	6.25	350			3.6	200	1.25	Activity [10]: 27.6%; Activity [11]: 40.7%; IC50 [18]: 1900 nM; Activity [12]: 41.7%; Activity [13]: 2.6%; Activity [14]: 9.6%; Activity [15]: 0%; Activity [16]: 30.7%; Activity [17]: 47.1%; IC50 [19]: 900 nM; IC50 [20]: 500 nM; IC50 [21]: 3500 nM; IC50 [22]: 1000 nM
C=C(CC)C(=O)c1ccc(OCC(=O)N2CCN(c3ccc(O)cc3)CC2)c(Cl)c1Cl	8	800	Active	Active	4	400	3.2	Activity [10]: 16.5%; Activity [11]: 41.7%; IC50 [18]: 800 nM; Activity [12]: 49.3%; Activity [13]: 2.9%; Activity [14]: 6.1%; Activity [15]: 0.4%; Activity [16]: 33.8%; Activity [17]: 49.3%; IC50 [19]: 800 nM; IC50 [20]: 3900 nM; IC50 [21]: 2300 nM; IC50 [22]: 2000 nM
CCC(C)C(=O)c1ccc(OCC(=O)N2CCN(c3ccc(O)cc3)CC2)c(Cl)c1Cl (configuration not stated)			Active	Active				
C=C(CC)C(=O)c1ccc(OCC(=O)N2CCN(c3ccc(OC)cc3)CC2)c(Cl)c1Cl	9	800	Active	Active	4.5	400	3.6	
CCC(C)C(=O)c1ccc(OCC(=O)NCCc2ccc(O)cc2)c(Cl)c1Cl (configuration not stated)			Active	Active				Activity [10]: 4.2%; Activity [11]: 42.1%; Activity [12]: 51.7%; Activity [13]: 3.3%; Activity [14]: 7.9%; Activity [15]: 2.2%; Activity [16]: 41.9%; Activity [17]: 46.7%
C=C(CC)C(=O)c1ccc(OCC(=O)NCCc2ccc(OP(=O)(OC)OC)cc2)c(Cl)c1Cl	1.75	1200			0.58	400	0.7	IC50 [18]: 1500 nM; IC50 [19]: 900 nM; IC50 [20]: 800 nM; IC50 [21]: 2800 nM; IC50 [22]: 1500 nM
